Here are results for eleven compounds from ChEMBL document CHEMBL4011645, “New Inhibitor Targeting Signal Transducer and Activator of Transcription 5 (STAT5) Signaling in Myeloid Leukemias” (J Med Chem, 2017).

Experiment [1] has as its system KU812 cell line. Put plainly: Antiproliferative activity against human KU812 cells at 10 uM after 72 hrs by trypan blue assay. Format: functional, cell-based. In a few lines:
(§1)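 Screen at a single 10 μM, DMSO as vehicle control, growth followed at 24, 48 and 72 h. Readouts: MTT (0.2×10^5 cells/well in X-Vivo, 4 h MTT, SDS/HCl lysis, OD 570 nm) and trypan blue exclusion counts of living cells. n = 3 in triplicates, mean ± SEM.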

For experiment [2], the system named is KU812 cell line. Put plainly: Induction of apoptosis in human KU812 cells at 10 uM after 48 hrs by FITC-Annexin V and 7-amino-actinomycin D staining-based flow cytometry method. Type of experiment: functional, cell-based. In a few lines: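 After 48 h culture with 10 μM or DMSO, 10^6 cells stained with FITC-Annexin V and 7-AAD for 15 min at 4 °C. Percentage of apoptotic cells measured by flow cytometry; n = 3 in triplicates, mean ± SEM.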

Experiment [3] deals with K562. Put plainly: Antiproliferative activity against human K562 cells after 48 hrs by MTT assay. Type of experiment: functional, cell-based. Conditions: K562, 48 h. The method in brief:
(§2)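 K562 or KU812 cells (RPMI/10% FBS, 37 °C, 5% CO2) exposed to 100 nM–50 μM for 48 h. 0.2×10^5 cells per well in phenol-red-free X-Vivo, MTT 4 h, lysis overnight in 10% SDS/0.003% HCl, absorbance at 570 nm. EC50 fitted; n = 3 in triplicates, mean ± SEM.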

Experiment [4] has as its system KU812 cell line. Put plainly: Antiproliferative activity against human KU812 cells after 48 hrs by MTT assay. Type of experiment: functional, cell-based. The conditions noted are these: KU812, 48 h. In a few lines:
as §2

The subject of experiment [5] is K562. Put plainly: Antiproliferative activity against human K562 cells at 10 uM after 72 hrs by trypan blue assay. Format: functional, cell-based. The method in brief: as §1
In experiment [6] the test system is KU812 cell line. The experiment in a line: Antiproliferative activity against human KU812 cells at 10 uM after 24 hrs by MTT assay. Type of experiment: functional, cell-based. The method in brief: as §1
Experiment [7] relates to K562. The experiment in a line: Antiproliferative activity against human K562 cells at 10 uM after 24 hrs by MTT assay. Format: functional, cell-based. The method in brief: as §1
Experiment [8] relates to KU812 cell line. The experiment in a line: Antiproliferative activity against human KU812 cells at 10 uM after 24 hrs by trypan blue assay. Format: functional, cell-based. The method in brief: as §1
The subject of experiment [9] is K562. The experiment in a line: Antiproliferative activity against human K562 cells at 10 uM after 24 hrs by trypan blue assay. Type of experiment: functional, cell-based. In a few lines:
as §1

In experiment [10] the test system is K562. Put plainly: Antiproliferative activity against human K562 cells at 10 uM after 72 hrs by MTT assay. Format: functional, cell-based. The method in brief:
as §1

Experiment [11] deals with KU812 cell line. Put plainly: Antiproliferative activity against human KU812 cells at 10 uM up to 72 hrs by MTT assay. Type of experiment: functional, cell-based. In a few lines: as §1
For experiment [12], the system named is K562. Put plainly: Antiproliferative activity against human K562 cells at 10 uM after 48 hrs by MTT assay. Type of experiment: functional, cell-based. The method in brief:
as §1

Experiment [13] relates to KU812 cell line. The experiment in a line: Antiproliferative activity against human KU812 cells at 10 uM after 48 hrs by MTT assay. Type of experiment: functional, cell-based. The method in brief: as §1
Experiment [14] deals with K562. Put plainly: Antiproliferative activity against human K562 cells at 10 uM after 48 hrs by trypan blue assay. Type of experiment: functional, cell-based. The method in brief:
as §1

Experiment [15] has as its system KU812 cell line. Put plainly: Antiproliferative activity against human KU812 cells at 10 uM after 48 hrs by trypan blue assay. Type of experiment: functional, cell-based. In a few lines:
as §1

Experiment [16] has as its target T1, Signal transducer and activator of transcription 5A (Homo sapiens) (UniProt P42229).
T1 sequence (whole entry): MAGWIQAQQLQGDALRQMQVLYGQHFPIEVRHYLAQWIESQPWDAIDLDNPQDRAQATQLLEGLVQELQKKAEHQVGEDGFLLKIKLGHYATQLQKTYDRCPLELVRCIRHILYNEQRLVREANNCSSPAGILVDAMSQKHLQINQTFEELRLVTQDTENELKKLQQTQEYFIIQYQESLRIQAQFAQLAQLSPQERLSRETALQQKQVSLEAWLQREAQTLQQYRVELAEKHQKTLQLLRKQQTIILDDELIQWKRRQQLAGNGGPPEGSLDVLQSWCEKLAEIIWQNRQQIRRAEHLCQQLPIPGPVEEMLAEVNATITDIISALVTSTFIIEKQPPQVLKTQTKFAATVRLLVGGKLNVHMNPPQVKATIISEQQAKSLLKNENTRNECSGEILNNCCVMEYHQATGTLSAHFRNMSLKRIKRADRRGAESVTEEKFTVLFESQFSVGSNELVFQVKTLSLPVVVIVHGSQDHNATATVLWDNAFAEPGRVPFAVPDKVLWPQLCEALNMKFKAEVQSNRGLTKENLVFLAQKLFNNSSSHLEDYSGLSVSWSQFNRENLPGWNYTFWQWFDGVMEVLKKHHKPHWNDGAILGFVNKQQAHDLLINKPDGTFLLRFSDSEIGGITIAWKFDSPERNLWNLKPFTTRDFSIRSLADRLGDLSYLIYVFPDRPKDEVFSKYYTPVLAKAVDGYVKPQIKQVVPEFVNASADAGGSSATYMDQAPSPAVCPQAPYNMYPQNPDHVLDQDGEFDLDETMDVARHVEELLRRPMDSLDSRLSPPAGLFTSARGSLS
Put plainly: Inhibition of STAT5 phosphorylation in human KU812 cells at 10 uM after 72 hrs by Western blot method. Type of experiment: cell-based. The method in brief: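 Western blot of KU812 cells 72 h after exposure to 10 µM. Lysates in 2x Laemmli buffer were run on SDS-PAGE and transferred to nitrocellulose. Blots were probed with P-Y694/699-STAT5 and STAT5 antibodies and detected by ECL.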

Activity calls are given as the source filed them. The rule behind the calls is not given here.

As to `CC1(C)CCN(CCOc2ccc3[nH]ccc3c2)c2ccc(-c3ccc(Cl)nc3)cc21`, the outcome in experiment [1] and in [2] was Active. Further, the EC50 in experiment [3] is 13 µM; in experiment [4] it was 5.41 µM.

`CC1(C)CCN(CCOc2ccc3[nH]ccc3c2)c2ccc(-c3ccncc3)cc21`: the outcome in [1], in experiment [2] and in experiment [5] was Active. For the same compound, the EC50 in [3] worked out at 22.7 µM; in experiment [4], 9.38 µM.

With `CC1(C)CCN(CCOc2ccc3[nH]ccc3c2)c2ccccc21`, the result in experiment [6], in experiment [7], in [8] and in experiment [9] was Active. Further, the EC50 in experiment [3] amounted to 78.1 µM; in experiment [4], 14.6 µM.

On to `CCOC(=O)Cn1ccc2cc(OCCN3CCC(C)(C)c4ccccc43)ccc21`, for which the result in experiment [10], in experiment [1], in [11] and in [5] was inactive.

Consider `CC1(C)CCN(CCOc2ccc3c(ccn3CC(=O)O)c2)c2ccccc21`, for which the outcome in experiment [12], in experiment [13], in experiment [14] and in [15] was inactive.

For the compound `CC1(C)CCN(CCOc2ccc3[nH]ccc3c2)c2ccc(-c3cccc([N+](=O)[O-])c3)cc21`, the outcome in experiment [10], in experiment [1], in experiment [11] and in [5] was inactive.

On to `CC1(C)CCN(CCOc2ccc3c(ccn3CC(=O)O)c2)c2ccc(C(=O)C3CCCCC3)cc21`, for which the inhibition result in experiment [16] was “Active”. Moreover, a half-maximal response in experiment [4] (EC50) required 197 µM.

Consider `CC1(C)CCN(CCOc2ccc3[nH]ccc3c2)c2ccc(Br)cc21`, for which the EC50 in [3] came out at 15.6 µM; in [4], 7.59 µM.

On to `CC1(C)CCN(CCOc2ccc3[nH]ccc3c2)c2ccc(C(=O)C3CCCCC3)cc21`, for which the outcome in experiment [12], in [6], in experiment [14] and in experiment [8] was Active. The outcome in experiment [13], in [10], in experiment [15] and in [5] was inactive.

For `Cn1ccc2cc(OCCN3CCC(C)(C)c4ccccc43)ccc21`, the outcome in experiment [10], in experiment [1], in experiment [11] and in [5] was inactive.

For the compound `CC1(C)CCN(CCOc2ccc3[nH]ccc3c2)c2ccc(-c3ccccn3)cc21`, the outcome in [10], in experiment [1], in experiment [11] and in experiment [5] was inactive.
